Assay results reported in ChEMBL document CHEMBL5528013 (Eur J Med Chem, 2024).
Active and inactive are the calls of the source. The calls are words filed in the database; no cut-off is given here.

Key:
[1] = tested on: MOLM-14; assay: Inhibition of ERK phosphorylation in human MOLM-14 cells at 1 times IC50 incubated for 2 hrs by Western blot analysis; assay type: cell-based
[2] = tested on: MOLM-14; assay: Antiproliferative activity against human MOLM-14 cells assessed as inhibition of cell growth incubated for 72 hrs by resazurin dye based assay; assay type: functional; conditions: MOLM-14, 72 h
Summary of the method: (§1)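 Logarithmic-phase cells were seeded at 5000 per well and treated 24 h later, in triplicate, with various concentrations for 72 h. MOLM14 lines were grown in RPMI with 10 % FBS, and other lines per provider instructions, all at 37 °C and 5 % CO2. Resazurin was then added for 4–6 h and fluorescence read. GI50 was taken from percent growth versus DMSO control, fitted with a variable-slope normalized-response model; at least three runs.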

[3] = biological target: High affinity nerve growth factor receptor (Homo sapiens) (UniProt P04629); assay: Inhibition of TRKA (unknown origin) at 4.5 nM incubated for 1 hr by KINOMEscan analysis relative to control
Chain of High affinity nerve growth factor receptor (Homo sapiens) (P04629 33-796 limits assumed): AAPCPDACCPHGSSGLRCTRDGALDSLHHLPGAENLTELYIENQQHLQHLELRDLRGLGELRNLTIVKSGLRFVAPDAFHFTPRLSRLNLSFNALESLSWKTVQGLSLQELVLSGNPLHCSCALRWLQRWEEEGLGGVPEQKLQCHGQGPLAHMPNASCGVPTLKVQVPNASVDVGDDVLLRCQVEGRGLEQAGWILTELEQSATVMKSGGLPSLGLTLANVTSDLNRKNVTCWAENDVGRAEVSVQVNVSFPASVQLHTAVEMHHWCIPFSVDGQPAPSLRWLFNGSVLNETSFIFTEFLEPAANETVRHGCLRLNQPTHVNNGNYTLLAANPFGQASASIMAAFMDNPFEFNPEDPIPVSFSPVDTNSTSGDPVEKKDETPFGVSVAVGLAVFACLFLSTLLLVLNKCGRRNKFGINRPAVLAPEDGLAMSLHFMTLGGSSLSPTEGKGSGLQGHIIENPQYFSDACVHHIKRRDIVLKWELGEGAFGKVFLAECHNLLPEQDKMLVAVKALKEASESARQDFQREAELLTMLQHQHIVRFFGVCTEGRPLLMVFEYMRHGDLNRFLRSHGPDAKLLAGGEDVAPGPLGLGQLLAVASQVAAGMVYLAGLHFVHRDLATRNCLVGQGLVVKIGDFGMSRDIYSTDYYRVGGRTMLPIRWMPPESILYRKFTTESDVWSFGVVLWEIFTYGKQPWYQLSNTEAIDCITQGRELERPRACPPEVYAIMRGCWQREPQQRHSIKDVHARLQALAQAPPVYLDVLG
Summary of the method: (§2)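 Competition binding panel: DNA-tagged kinases combined with beads carrying immobilized biotinylated ligand and test compound in binding buffer (20 % SeaBlock, 0.17x PBS, 0.05 % Tween 20, 6 mM DTT). Compound diluted from 100x DMSO stocks. Incubated 1 h at room temperature with shaking, then washed. Bound kinase eluted with non-biotinylated ligand for 30 min. Kinase in eluate quantified by qPCR.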

[4] = tested on: MOLM-14; assay type: cell-based; conditions: Homo sapiens, time 2.0 hrs
[5] = tested on: MOLM-14; assay: Inhibition of ERK phosphorylation in human MOLM-14 cells harboring FLT3 D835Y mutant at 1 times IC50 incubated for 2 hrs by Western blot analysis; assay type: cell-based
[6] = tested on: K562; assay: Antiproliferative activity against human K562 cells assessed as inhibition of cell growth incubated for 72 hrs by resazurin dye based assay; assay type: functional; conditions: K562, 72 h; summary of the method: as §1
[7] = tested on: MOLM-14; assay: Antiproliferative activity against human MOLM-14 cells harboring FLT3-D835Y mutant assessed as inhibition of cell growth incubated for 72 hrs by resazurin dye based assay; assay type: functional; conditions: MOLM-14, 72 h; summary of the method: as §1
[8] = Cytotoxicity against HEK293 cells lacking FLT3 activating mutations assessed as inhibition of cell growth incubated for 72 hrs by resazurin dye based assay; assay type: toxicity; conditions: human; summary of the method: as §1
[9] = tested on: MDA-MB-231; assay: Antiproliferative activity against human MDA-MB-231 cells lacking FLT3 activating mutations assessed as inhibition of cell growth incubated for 72 hrs by resazurin dye based assay; assay type: functional; conditions: MDA-MB-231, 72 h; summary of the method: as §1
[10] = biological target: Receptor-type tyrosine-protein kinase FLT3 (Homo sapiens) (UniProt P36888); conditions: dose 4.5 nM, time 1.0 hrs
[11] = biological target: Mast/stem cell growth factor receptor Kit (Homo sapiens, UniProt P10721); assay: Binding affinity to KIT (unknown origin) at 4.5 nM incubated for 1 hr by KINOMEscan analysis; conditions: 0.0045 µM; summary of the method: as §2
Chain of Mast/stem cell growth factor receptor Kit (P10721 whole entry): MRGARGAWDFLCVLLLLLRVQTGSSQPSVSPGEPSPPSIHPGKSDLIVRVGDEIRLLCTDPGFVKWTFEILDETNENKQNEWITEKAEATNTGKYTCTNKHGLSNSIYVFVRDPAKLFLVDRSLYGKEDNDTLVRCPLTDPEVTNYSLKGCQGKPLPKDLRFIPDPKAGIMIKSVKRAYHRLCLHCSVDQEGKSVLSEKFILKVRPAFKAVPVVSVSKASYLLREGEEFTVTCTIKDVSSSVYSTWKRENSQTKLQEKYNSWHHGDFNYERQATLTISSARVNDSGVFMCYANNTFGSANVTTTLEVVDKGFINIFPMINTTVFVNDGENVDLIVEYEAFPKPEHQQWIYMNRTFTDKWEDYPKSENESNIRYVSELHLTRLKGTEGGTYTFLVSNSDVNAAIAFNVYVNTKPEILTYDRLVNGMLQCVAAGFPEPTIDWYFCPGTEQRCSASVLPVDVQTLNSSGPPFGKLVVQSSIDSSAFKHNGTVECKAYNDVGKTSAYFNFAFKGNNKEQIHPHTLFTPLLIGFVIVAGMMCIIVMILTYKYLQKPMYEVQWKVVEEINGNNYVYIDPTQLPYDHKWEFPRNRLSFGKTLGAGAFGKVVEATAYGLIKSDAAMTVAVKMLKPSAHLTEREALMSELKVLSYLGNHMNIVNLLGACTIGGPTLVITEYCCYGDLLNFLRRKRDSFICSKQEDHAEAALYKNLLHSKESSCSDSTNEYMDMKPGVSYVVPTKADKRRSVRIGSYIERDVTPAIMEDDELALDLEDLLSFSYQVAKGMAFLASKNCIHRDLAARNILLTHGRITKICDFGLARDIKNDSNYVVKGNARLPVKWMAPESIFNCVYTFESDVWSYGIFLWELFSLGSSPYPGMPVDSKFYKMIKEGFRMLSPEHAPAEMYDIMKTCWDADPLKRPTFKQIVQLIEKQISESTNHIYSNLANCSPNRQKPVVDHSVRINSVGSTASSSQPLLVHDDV

[12] = tested on: MOLM-14; assay type: functional, cell-based; conditions: Homo sapiens, MOLM-14, 72 h
[13] = tested on: MOLM-14; assay: Inhibition of ERK phosphorylation in human MOLM-14 cells at 10 times IC50 incubated for 2 hrs by Western blot analysis relative to control; assay type: cell-based
[14] = tested on: MOLM-14; assay: Inhibition of ERK phosphorylation in human MOLM-14 cells harboring FLT3 D835Y mutant at 10 times IC50 incubated for 2 hrs by Western blot analysis relative to control; assay type: cell-based
[15] = biological target: T1, Receptor-type tyrosine-protein kinase FLT3 (Homo sapiens, UniProt P36888); assay: Inhibition of FLT3 (unknown origin) by bioluminescent ADP-Glo assay
T1 sequence (P36888 whole entry): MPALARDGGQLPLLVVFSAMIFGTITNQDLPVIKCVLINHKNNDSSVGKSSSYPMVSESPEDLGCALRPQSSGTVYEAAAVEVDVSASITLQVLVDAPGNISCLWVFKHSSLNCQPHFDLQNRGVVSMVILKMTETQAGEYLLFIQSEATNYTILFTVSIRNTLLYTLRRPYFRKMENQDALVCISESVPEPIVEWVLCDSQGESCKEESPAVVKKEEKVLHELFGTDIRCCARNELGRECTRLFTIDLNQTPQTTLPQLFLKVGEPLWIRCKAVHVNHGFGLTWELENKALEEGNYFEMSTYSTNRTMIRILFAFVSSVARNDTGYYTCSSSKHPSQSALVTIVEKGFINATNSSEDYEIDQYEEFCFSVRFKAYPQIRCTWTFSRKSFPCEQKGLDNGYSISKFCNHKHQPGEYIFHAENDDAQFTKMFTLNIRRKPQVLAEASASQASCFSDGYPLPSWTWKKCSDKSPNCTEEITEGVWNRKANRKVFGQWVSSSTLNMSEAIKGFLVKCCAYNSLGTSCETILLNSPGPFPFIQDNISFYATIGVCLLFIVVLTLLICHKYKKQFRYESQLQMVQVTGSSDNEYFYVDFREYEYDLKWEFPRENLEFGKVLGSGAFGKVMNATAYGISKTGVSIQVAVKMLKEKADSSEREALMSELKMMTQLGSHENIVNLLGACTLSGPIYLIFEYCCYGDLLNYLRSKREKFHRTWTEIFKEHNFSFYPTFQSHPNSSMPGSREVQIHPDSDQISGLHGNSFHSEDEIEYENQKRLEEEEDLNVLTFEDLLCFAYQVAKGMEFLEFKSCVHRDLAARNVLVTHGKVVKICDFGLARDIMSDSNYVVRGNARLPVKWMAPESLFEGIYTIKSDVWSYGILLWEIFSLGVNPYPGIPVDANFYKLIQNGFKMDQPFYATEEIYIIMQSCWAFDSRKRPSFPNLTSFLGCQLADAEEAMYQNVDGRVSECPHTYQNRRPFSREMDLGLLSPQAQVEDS

IC50 [2] [nM]	inhibition [3] [%]	IC50 [6] [nM]	IC50 [7] [nM]	IC50 [9] [nM]	inhibition [10] [%]	IC50 [12] [nM]	IC50 [15] [nM]	SMILES	inhibition [1]	inhibition [4]	inhibition [5]	IC50 at 72 h [8] [nM]	inhibition (INH) [11]	inhibition [13] [%]	inhibition [14] [%]
4.55	> 65	> 1000	3.16	> 1000	> 65	8.34	7.94	Cn1cc(-c2ccn3c(-c4cccc(Nc5ccc(S(C)(=O)=O)cc5)n4)cnc3c2)cn1	Active	Active	Active	> 1000	Not Active	100	100
2.49		969	4.64	> 1000		14	6.63	COc1ccc(Nc2cccc(-c3cnc4cc(-c5cnn(C)c5)ccn34)n2)cc1OC				> 1000			
